In ChEMBL document CHEMBL1128448, “Synthesis and antifungal activity of new azole derivatives containing an N-acylmorpholine ring” (1995) one finds MIC, survival and Survival data, which are given here for one molecule.

Each structure is given as a SMILES string. In brackets after ≈: the same amount, converted by molar mass. Bounds are passed on as bounds.

Holding throughout (assay type): functional
One experiment relates to Aspergillus flavus. In words: In vivo Evaluation of minimum inhibitory concentration against Aspergillus flavus 19. Conditions: in the assay text read “In vitro” for “In vivo”. The method, boiled down:
(§1)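 Stocks are 800 μg/mL in 50% ethanol. Each plate gets 10 μL of inoculum at 10^5 cfu/mL. Incubation at 25 °C, 48 h for yeasts and 120 h for dermatophytes and molds. Organisms are ATCC strains or clinical isolates.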

Experiment [1] has as its system Candida albicans. In words: […] Evaluation of minimum inhibitory concentration against Candida albicans 406. In short, it runs like this:
as §1

Experiment [2] concerns Candida albicans. In words: […] Evaluation of minimum inhibitory concentration against Candida albicans 60. The method, boiled down: as §1
Experiment [3] relates to Candida albicans. Nature of the experiment: In vitro Evaluation of minimum inhibitory concentration against Candida albicans 76. The method, boiled down: as §1
Experiment [4] concerns Meyerozyma guilliermondii. Nature of the experiment: In vitro Evaluation of minimum inhibitory concentration against Candida guilliermondii 26. In short, it runs like this:
as §1

A further experiment concerns Candida parapsilosis. Nature of the experiment: In vitro evaluation of minimum inhibitory concentration against Candida parapsilosis 61. The method, boiled down: as §1
The test system of another experiment is Candida tropicalis. In words: In vitro evaluation of minimum inhibitory concentration against Candida tropicalis 2.11. The method, boiled down:
as §1

The subject of experiment [5] is Mus sp. In words: In vivo evaluation of % survival rate after peroral administration on 3rd day at dose 2.5 mg/kg. Conditions: Mus sp., po.
The subject of experiment [6] is Mus sp. In words: In vivo evaluation of % survival rate after peroral administration on 5th day at dose 1 mg/kg. Conditions: route oral, 1 mg/kg.
The test system of experiment [7] is Mus sp. In words: In vivo evaluation of % survival rate after peroral administration on 5th day at dose 2.5 mg/kg. To be noted: Mus sp., po.
Experiment [8] concerns Mus sp. Nature of the experiment: In vivo evaluation of % survival rate after peroral administration on 7th day at dose 1 mg/kg. To be noted: route oral, 1 mg/kg.
Experiment [9] deals with Mus sp. In words: In vivo evaluation of % survival rate after peroral administration on 7th day at dose 2.5 mg/kg. Conditions: Mus sp., po.
The test system of experiment [10] is Mus sp. In words: In vivo evaluation of % survival rate after peroral administration on 9th day at dose 1 mg/kg. To be noted: route oral, 1 mg/kg.
Experiment [11] has as its system Mus sp. Nature of the experiment: In vivo evaluation of % survival rate after peroral administration on 9th day at dose 2.5 mg/kg. To be noted: Mus sp., po.
Another experiment deals with Rhodotorula mucilaginosa. Nature of the experiment: In vitro evaluation of minimum inhibitory concentration against Rhodotorula rubra 16. The method, boiled down:
as §1

A further experiment relates to Kluyveromyces marxianus. Nature of the experiment: In vitro evaluation of minimum inhibitory concentration against Candida pseudotropicalis 13. The method, boiled down: as §1

What is called MIC is the lowest concentration that inhibits growth of the organism. A higher MIC goes with weaker potency. On to `C[C@H]1N(C(=O)c2ccc(C(F)(F)F)cc2)CC(=O)O[C@@]1(Cn1cncn1)c1ccc(Cl)cc1Cl` (racemic), for which the MIC is > 80 µg/mL with Aspergillus flavus; 5 µg/mL (≈ 9.74 µM) in the experiment on Candida albicans [1]; 10 µg/mL (≈ 19.5 µM) in the experiment on Candida albicans [2]; 20 µg/mL (≈ 39 µM) in the experiment on Candida albicans [3]; 80 µg/mL (≈ 156 µM) in experiment [4]; 40 µg/mL (≈ 77.9 µM) in the experiment with Candida parapsilosis. The MIC is 80 µg/mL (≈ 156 µM) against Candida tropicalis, 80 µg/mL (≈ 156 µM) in the experiment on Rhodotorula mucilaginosa and 20 µg/mL (≈ 39 µM) in the experiment with Kluyveromyces marxianus. Further, the survival at 2.5 mg/kg in the experiment on Mus sp. [5], in the experiment with Mus sp. [7], in the experiment with Mus sp. [9] and in the experiment with Mus sp. [11] was 100% in each case. For the same molecule, the Survival was found to be 80% in the experiment on Mus sp. [6], 55% in the experiment on Mus sp. [8] and 45% with Mus sp. [10].
